High-throughput results deposited in PubChem BioAssay by several laboratories.
Cl transport mod – modulators of human KCC2 chloride dependent transport | Q9H2X9 | KCC2 cells, thallium flux FluoZin-2 fluorescence | B-score of Tl+ flux slope (higher = more flux/activation; lower = inhibition) at 10 µM | 190,000 compounds, 2.2% hits;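 active = thallium flux slope and its plate-corrected score both differing from the plate sample mean at a set confidence after two filtering rounds, in either direction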;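 also: slope of fluorescence scaled to starting intensity during 10 to 20 s after thallium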
Autophagy HCS – modulators of autophagy; MEF GFP-LC3 puncta imaging; test concentration mostly 10 µM; calls only at 10 µM (by protocol); 190,000 compounds, 0.98% hits; AID 463193;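 active = percentage of spot-positive cells more than 3 SD above its plate mean, without a fluorescence outlier flag or 80% toxicity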;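 also: spot-positive cell cutoff set from DMSO-treated cells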
Redox H2O2 prof – compounds producing H2O2 with reducing agent – biochemical, NIH compound library profiling, artefact control for MLSCN library redox annotation, primary screen; DTT-dependent redox cycling H2O2, phenol red/HRP absorbance; 100% = 100 µM peroxide control, 0% = buffer; activation, % at 10 µM; 200,000 compounds, 0.03% hits; AID 878;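 active = activation of at least 50% relative to the plate's high and low controls in the primary single-dose screen; inactive = activation below 50%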;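 also: compound incubated with DTT at 0.8 mM final as the reducing agent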
ROMK mod – modulators of human ROMK potassium channel. 130,000 compounds, 2% hits. Tet-inducible ROMK, thallium flux fluorescence; actives lie on both sides. B-score at 10 µM;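 active = signal ratio slope over the read window, or its plate-corrected B-score, at least 3 SD from the plate mean, either direction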;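 also: B-score of the F/F0 ratio slope over 7 to 12 s after thallium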
Target sequence (P48048 whole entry, looked up): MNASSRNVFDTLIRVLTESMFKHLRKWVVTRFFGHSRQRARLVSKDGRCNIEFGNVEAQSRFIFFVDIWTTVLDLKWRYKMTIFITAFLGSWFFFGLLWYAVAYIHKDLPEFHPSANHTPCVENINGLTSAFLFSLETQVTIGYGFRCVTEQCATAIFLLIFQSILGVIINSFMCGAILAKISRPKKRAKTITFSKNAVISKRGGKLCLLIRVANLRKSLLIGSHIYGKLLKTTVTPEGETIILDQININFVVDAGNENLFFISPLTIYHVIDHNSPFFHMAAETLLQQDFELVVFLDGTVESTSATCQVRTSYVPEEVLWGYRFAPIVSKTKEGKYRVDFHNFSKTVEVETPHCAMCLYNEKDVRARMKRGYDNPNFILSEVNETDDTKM
Dynein transport – dynein cargo transport inhibition. 3617.4 mouse cells, GR-EGFP nuclear translocation imaging; test concentration mostly 20 µM; stimulated with dexamethasone, 1 µM; stronger effect = lower value. z-score, hits read low. 220,000 compounds, 0.47% hits;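 active = plate z-score of nuclear minus cytoplasmic receptor signal below a set negative limit, without overly bright fluorescence or cell loss, cut at about -3.5 in these data, passing the limit was not always enough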;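 also: z-score of nuclear minus cytoplasmic ring GR-EGFP intensity difference per well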
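Buffer or medium: tet-free, stripped-serum medium; reagent: dexamethasone at 1.0 µM final, 30 min; incubation: 48 h induction, 1 h compound, 30 min dex at 37 °C; measured by: formaldehyde fixation, Hoechst nuclear stain, 10x automated fluorescence imaging; read-out: nuclear-to-cytoplasmic GR-EGFP distribution per well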
The depositor's hits bear a star; i = inactive; nt = no result shown; + = active, no number. Most compounds without a hit are left out; they make up all but 4.1% or so of the library.

SMILES	Cl transport mod	Autophagy HCS	Redox H2O2 prof	ROMK mod	Dynein transport
NC(=O)c1ccccc1NC(=S)NC(=O)CCc1ccccc1	-0.617	i	-0.3	2.65	0.816
CCc1cccc2c(C(=S)N3CCOCC3)c[nH]c12	0.941	i	0.5	-0.344	-0.345
CC(/C=N/NC(=O)c1cnccn1)=C\c1ccco1	1.11	nt	nt	nt	-0.133
Cc1nn(-c2ccccc2)c2c1C1(C(=O)Nc3ccccc31)N1C(=N2)Sc2ccccc21 (stereo unspecified)	nt	+	-0.1	1.25	-1.4
CCc1nnc(NC(=O)CSc2nc3cc4c(cc3cc2CC)OCCO4)s1	nt	+	2.0	nt	2.24
O=C1C(Nc2ccc(O)cc2)=C/C(=N/S(=O)(=O)c2cccs2)c2ccccc21	-0.00913	+	-0.3	-0.536	-0.572
Cc1oc(-c2cc(F)ccc2F)nc1CN1CCN(c2ncnc3ccccc23)CC1	-0.846	i	0.2	-0.00457	-1.81
Nc1nc2c(F)cccc2s1	-0.669	i	0.4	nt	1.12
O=C(Cn1nnc2ccccc2c1=O)Nc1cccc(S(=O)(=O)N2CCOCC2)c1	0.876	i	-2.7	0.309	1.3
CCCNC(=O)Cn1c(=O)/c(=C\c2ccc(-c3cccc([N+](=O)[O-])c3)o2)s/c1=C\C(=O)C(C)(C)C	-0.975	+	2.6	nt	-2.75
COc1ccc(NC(=O)CN(c2cc(C)cc(C)c2)S(=O)(=O)c2c(C)noc2C)cc1	0.53	+	-1.9	nt	1.42
COc1cc2oc3ccccc3c2cc1N(CC(=O)N1CCCCC1)S(=O)(=O)c1ccc(C)cc1	0.228	i	-1.2	-4.89*	0.175
CN(C)C(=O)CSc1cccc2cccnc12	8.14*	+	3.3	nt	-0.341
CCCCNC(=S)NC(=O)c1ccc(Cl)cc1Cl	5.3*	i	-5.0	nt	0.512
COc1cccc(-c2nc(=S)c3c(n2Cc2ccco2)CCCC3)c1	13.4*	i	2.3	nt	-1.99
CCC(=C(c1ccc(OC)cc1)c1ccc(OC)cc1)c1cn(CC(O)CN2CCN(C)CC2)c2ccccc12 (stereo unspecified)	-0.122	+	-0.4	-1.22	0.784
CCCc1cc(-c2n[nH]c(=S)n2C(C)c2ccccc2)cs1 (stereo unspecified)	7.56*	i	0.1	0.0556	-1.07
COC(=O)c1ccccc1NC(=S)NC(=O)c1ccc(C)cc1	11*	i	2.4	nt	0.332
O=C(NCCc1ccccc1)C1CCC(CNc2c(N3CCCCC3)c(=O)c2=O)CC1 (stereo unspecified)	-2.91	i	-0.5	0.137	0.893
C=CCC1(Cl)C(=O)C(Cl)=C(N2CCN(C)CC2)C1(OC)OC (stereo unspecified)	0.802	nt	nt	nt	1.08
CN(C(=S)NC(=O)CCCOc1ccc(Cl)cc1Cl)c1ccccc1	38.5*	i	0.3	0.301	3.3
O=C(NC(=S)Nc1ccccc1N1CCOCC1)c1ccc([N+](=O)[O-])cc1	0.452	i	0.3	0.00444	-0.661
Cc1ccc2nc(C)cc(Nc3ccc([N+](=O)[O-])cc3)c2c1	-1.06	+	-1.0	1.9	1.12
Cn1cccc1Cc1nnc(SCC(=O)Nc2cccc(F)c2)n1CCc1ccccc1	0.764	+	0.1	nt	2.76
CCCCOc1ccc(C(=O)NNC(=S)NC(=O)CC)cc1	35.9*	i	-0.3	nt	0.396
SMILES	Cl transport mod	Autophagy HCS	Redox H2O2 prof	ROMK mod	Dynein transport
COc1cccc(CC2(CO)CCCN(Cc3ccc4c(c3)OCCO4)C2)c1 (stereo unspecified)	nt	i	-1.8	0.0258	-0.215
COc1ccc2c(c1)C(C)=CC(C)(C)N2S(=O)(=O)c1ccc(C)cc1	-1.45	i	-0.2	0.158	-0.749
CSC1=NSC2=NC(=O)/C(=C\c3cccs3)C(=N)N12	-0.156	i	-0.7	-0.753	-0.333
CCOC(=O)c1ccc(NC(=O)CSC(=S)N2CCOCC2)cc1	2.04	+	-0.4	-1.48	-0.0847
CCc1ccc(OCC(=O)Nc2ccc(-c3nc4ccccc4o3)c(O)c2)cc1	0.19	i	2.9	nt	-0.389
COc1cccc(N2CC(O)=C(c3nc4ccccc4c(=O)[nH]3)C2=N)c1	nt	+	0.1	2.57	-0.126
Cc1cccc(CN(C(=S)Nc2c(C)cccc2C)c2cccnc2)c1	-0.71	i	-0.7	-0.387	-0.0142
CCOc1cc2c(cc1OCC)C(c1ccccc1)N(c1ccccc1)C(=O)C2 (stereo unspecified)	0.0696	i	0.1	-0.26	-0.321
COc1ccc(NC(=S)NC(NC(=O)c2cccc(C)c2)C(Cl)(Cl)Cl)c([N+](=O)[O-])c1 (stereo unspecified)	0.0571	+	0.5	nt	0.11
O=C(Nc1nnc(-c2cccs2)o1)C1CC1	-0.266	i	0.2	nt	-0.364
CNC(CC(=O)c1ccc([N+](=O)[O-])cc1)C(Cl)(Cl)Cl (stereo unspecified)	0.797	i	1.5	-1.9	-3.54*
Cc1ccc(-c2nn3c(C)nnc3c3ccccc23)cc1S(=O)(=O)N1CCN(CCO)CC1	-1.19	+	0.6	1.31	0.179
Cc1sc2nc(C(C)C)nc(SCC(=O)N3c4ccccc4CC3C)c2c1C (stereo unspecified)	64.5*	+	-0.7	0.328	0.898
Cc1ccc(-n2cc(-c3ccccc3)[nH]c2=O)cc1F	1.28	i	-1.6	0.829	0.452
COC(=O)C(Cc1ccc(O)cc1)NC(=O)C(CC(=O)OC(C)(C)C)NC(=O)OC(C)(C)C (stereo unspecified)	0.0659	i	-0.9	1.35	-0.357
Cc1ccccc1Nc1ncnc(N)n1	0.284	i	0.5	-0.286	-1
CC1(C)Oc2ccc(C(=O)N3CCc4ccccc43)cc2N(CC(=O)N2CCCC2)C1=O	nt	i	-2.6	3.76*	0.351
CN=C1CC(SC)=C1c1ccc(C)cc1	0.225	i	-0.7	-2.86*	0.0782
Cc1nc2ccccc2n1CC(=O)OCC(=O)NC1CC1	-1.09	+	-0.1	0.997	0.0938
Cc1cc(C(C)(C)C)ccc1OCCCCN1CCCC1	0.324	i	0.3	-1.44	-0.686
Cc1ccc(S(=O)(=O)N2CCCCC2)c(C)c1NS(C)(=O)=O	-1.16	i	-0.9	-0.457	1.35
Cc1ccc(C)c(NC(=S)Nc2ncccc2C)c1	0.43	i	-1.4	-0.697	-0.56
C=CCOc1ccc(C=Nc2ccc(C)c(Cl)c2)c(O)c1	0.692	i	-0.1	0.119	-0.701
Cc1ccccc1C1CC(=O)NC2=C1C(=O)CCC2 (stereo unspecified)	1.06	i	1.0	0.691	2.63
CSc1ccccc1NC(=O)Cn1nc([N+](=O)[O-])cc1C	1.95	i	-1.7	-0.001	-0.102
SMILES	Cl transport mod	Autophagy HCS	Redox H2O2 prof	ROMK mod	Dynein transport
CC1(C(=O)NCCN2CCOCC2)C=CCN1C(=O)c1ccccc1 (stereo unspecified)	0.202	+	0.7	0.0275	0.183
CC1=NN(C(=O)c2csc(C)c2)C(O)(C(F)(F)F)C1 (stereo unspecified)	0.788	i	0.1	0.343	0.904
COc1cc(-c2cc(C(=O)Nc3ccc(S(=O)(=O)NCc4ccco4)cc3)c3ccccc3n2)cc(OC)c1OC	0.754	+	-0.3	nt	-0.621
Cc1ccc(N=Cc2nc(/C=C/c3cccc([N+](=O)[O-])c3)oc2O)cc1	-0.468	+	-4.3	nt	-0.108
O=C1C(=O)N(c2ccc(O)cc2)C(c2ccccc2[N+](=O)[O-])/C1=C(\O)c1ccccc1 (stereo unspecified)	-0.751	nt	nt	-0.467	-0.11
O=C(Cc1ccccc1)N/N=C/c1ccc(-c2ccc([N+](=O)[O-])cc2)o1	-0.132	+	0.3	nt	-0.0364
CN1/C(=C\C(=O)CN2C(=O)NC3(CCCCCC3)C2=O)C(C)(C)c2ccccc21	-3.63*	i	-0.1	-2.82*	-0.755
